Reference: the RNAGym collection of RNA variant scans (doi:10.1126/science.aae0568)
Fewer inactive variants are shown than the library holds.

B1: tRNA (parent)
chain: GUUCCGUUGGCGUAAUGGUAACGCGUCUCCCUCCUAAGGAGAAGACUGCGGGUUCGAGUCCCGUACGGAACG

Variants of: B1
Assay: yeast fitness relative to wild type (ratio to wild type); higher = fitter; tRNA-Arg(CCU), competitive growth, 37 C, YPD
Outline: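 Start and end populations of a pooled competition were compared by 100-nucleotide paired-end sequencing of gene amplicons. The Saccharomyces cerevisiae strains carried tRNA-Arg(CCU) gene variants at the native genomic locus, synthesised with a 3% per-site mutation rate at 69 sites, and competed in YPD at 37°C for 24 hours in six parallel replicates. Darwinian fitness relative to wild type was based on the change in genotype frequencies. Genotypes required ≥ 100 starting reads, and estimates < 0.5 were set to 0.5.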
In the case of GUUCCGUUGGCGUCAUGAUAACGCGUCUGCCUCCUAAGGAGCAGACUGCGGGUUCGAGUCCCGUACGGAACG [A14C G18A C29G A42C], the yeast fitness is reported as ≤ 0.5.
In the case of GUUCCGUUGGCGUCAUGAUAACGCGUCUCCCUCCUAAGGAGAAAACUGCGGGUUCGAGCCCCGUAGGGAACG [A14C G18A G44A U59C C66G], the yeast fitness is reported as ≤ 0.5.
Variant GUUCCGUUGGCGUCAUUGUAACGCGUUUCCCUCCUAAGGAGAAGACUGCGGGUUCGAGUCCCGUACGGAACG [A14C G17U C27U] has a yeast fitness of 0.647.
With GUUCCGUUGGCGUCAUGAUAACGCGUCUCUCUCCUAAGGAGAAGACUGAGGGUUCGAGUCCCGUACGGAACG [A14C G18A C30U C49A] the yeast fitness was ≤ 0.5.
With GUUCCGUUGGCGUCAUGGUAACGCGUCUCCCUCCUAAGGAGAAGACUGCGGGUUCGAGUCCAGUACGGAACG [A14C C62A] the yeast fitness was 0.65.
For GUUCCGUUGGCGUCAUCGUAACGCGUUUCCCUCCUAAGGAGAAGACGGCGGGUUCGAGUCCCGUACGGAACG [A14C G17C C27U U47G], the yeast fitness was ≤ 0.5.
GUUCCGUUGGCGUCAUGGUAACGCGUCUCCCUCCUAAGGAGAAGACUGCGGGUUCGAGUCACGUACGGAACG [A14C C61A] gave a yeast fitness of 0.604.
GUUCCGUUGGCGUCAUGGUAACGCGUCUCCCUCCUAAGGAGAAGACUGCGGGUUCGAGUCUCGUACGGAACG [A14C C61U] gave a yeast fitness of 0.626.
In the case of GUUCCGUUGGCGUCAUGGUAACGCGUCUCCCUCCUAAGGAGAAGACUGCGGGUUCGAGUCUCGUCCGGAACG [A14C C61U A65C], the yeast fitness is reported as ≤ 0.5.
Variant GUUCCGUUGGCGUCAUGAUAACGCGUCUCCCUCCUAAGGAGAAGACUGCGGGUUCGAGUCCCGUACGGAACG [A14C G18A] has a yeast fitness of 0.59.
For GUUCCGUUGGCGUCAUGGUAACGCAUCUCCCUCCUCAGGAGAAAACUGCGGGUUCGAGUCCCGUACGGAACG [A14C G25A A36C G44A], the yeast fitness was 0.571.
For GUUCCGUUGGCGUCAUGGUAACGCAUCUCCCUGCUUAGGAGAAGGCUGCGGCUUCGAGUCCCGUACGGACCG [A14C G25A C33G A36U A45G G52C A70C], the yeast fitness was 0.556.
In the case of GUUCCGUUGGCGUCAUGAUAACGCGUCUCCCUCCUAAGGAGAAGACUACGGGUUCGAGUCCCGUACGGAACG [A14C G18A G48A], the yeast fitness is reported as ≤ 0.5.
In the case of GUUCCGUUGGCGUCAUGAUAACGCGUCUCCGUUCUACGGAGAAGACUGCGGGUUCGAGUCCCGUUCGGAACG [A14C G18A C31G C33U A37C A65U], the yeast fitness is reported as ≤ 0.5.
In the case of GUUCCGUUGGCGUCAUGGUAACGCGUCUCCCUCCUAAGGAGAAGACUGCGGGUUCGAGUUCUGAACGGAACG [A14C C60U C62U U64A], the yeast fitness is reported as ≤ 0.5.
For GUUCCGUUGGCGUCAUGGUAACGCGUCUCCCUCCUAAGGAGAAGACUGCGGGUUCGAGUACCGUUCGGAACG [A14C C60A A65U], the yeast fitness was ≤ 0.5.
In the case of GUUCCGUUGGCGUCAUUGUAAUGCGUCUCCCUCUUAAGGAGAAGACUGCGGGUUCGAGUCCCGUACGGAACG [A14C G17U C22U C34U], the yeast fitness is reported as ≤ 0.5.
For GUUCCGUUGGCGUCAUGAUAACGCGUCUCCCUCCUAAGGAGAAAACUGCGGGUUCGAGUCCCGUAGGGAACG [A14C G18A G44A C66G], the yeast fitness was 0.56.
In the case of GUUCCGUUGGCGUCAUGGUAACGCAUCUGCCUCCUAAGGAGAAGUCUGCGGGUUCGAGUCCAGUACGGACCG [A14C G25A C29G A45U C62A A70C], the yeast fitness is reported as ≤ 0.5.
For GUUCCGUUGGCGUCAUAGUAACGCGUCUCCCUCCUAAGGAGAAGACUCCGGGUUUGAGUCCCUUACGGAACG [A14C G17A G48C C55U G63U], the yeast fitness was ≤ 0.5.
For GUUCCGUUGGCGUCAUCGUAGCGCGUCUCCCACUUAAGGAGAAGACUGCGGGUUCGAGUCCCGUACGGAACG [A14C G17C A21G U32A C34U], the yeast fitness was ≤ 0.5.
With GUUCCGUUGGCGUCAUGCUAACGCGUCUCCCUCCUAAGGACAAGACUGCGGGUUCGAGUCCCGUACGGAACG [A14C G18C G41C] the yeast fitness was 0.662.
For GUUCCGUUGGCGUCAUGGUAACGCGUCUCCCUCCUAAGGAGAAGACUGCGGGUUCGAGUCCCGUAGGCAACG [A14C C66G G68C], the yeast fitness was ≤ 0.5.
With GUUCCGUUGGCGUCAUGAUAAGGCGUCUCCCUCCUAAGGAGAAGACUGCGGGUUCGUGUCCCGUACGGAACG [A14C G18A C22G A57U] the yeast fitness was ≤ 0.5.
GUUCCGUUGGCGUCAUGGUAACGCGUCUCCCUCCUAAGGAGAAGACUGCGGGUUCGAGUCCCGUAGGGAACG [A14C C66G] showed a yeast fitness of 0.558.
GUUCCGUUGGCGUCAUGGUAACGCGUCUCCCUCCUAAGGAGAAGACUGCGGGUUCGAGUCCCGUAAGGAACG [A14C C66A] showed a yeast fitness of 0.722.
Variant GUUCCGUUGGCGUCAUGGUAACGCGUCUCCCUCCUAAGGAGAAGACUGCGGGUUCGAGUCCCGUAUGGAACG [A14C C66U] has a yeast fitness of 0.657.
For GUUCCGUUGGCGUCAUGGUAACACGUCUCCCUCAUAAGGAGAAGACUGGGGGUUCGAGUCCCGUACGGAACG [A14C G23A C34A C49G], the yeast fitness was ≤ 0.5.
In the case of GUUCCGUUGGCGUCAUGGUAACGCGUCUCCCUCCUAAGGAGAAGACUGCGGGUUCGAGUCCUGUACGGCACG [A14C C62U A69C], the yeast fitness is reported as ≤ 0.5.
With GUUCCGUUGGCGUCAUGGUAACCCGUCUCCCUCCUUAGGAGAAGACUGCGGGUUCGAGUCCCGUACGGAUCG [A14C G23C A36U A70U] the yeast fitness was ≤ 0.5.
In the case of GUUCCGUUGGCGUCAUGGUAACGCGUCUCCCUCCUAAGGAGAAGACUGCGGGUUCGAGUCCGGUACGGAGCG [A14C C62G A70G], the yeast fitness is reported as 0.632.
With GUUCCGUUGGCGUCAUGGUAACGCAUCUCCCUCCUAAGGAGAAGACUGCGGGUUCGAGUCCCGUAUGGAACG [A14C G25A C66U] the yeast fitness was 0.541.
With GUUCCGUUGGCGUCAUGGUAACGCGUCUCCCUCCUAAGGAGAAGACUGCGGGUUCGAGUACCGUACGGAUCG [A14C C60A A70U] the yeast fitness was ≤ 0.5.
In the case of GUUCCGUUGGCGUCAUCGUAACGCGACUCCCUCCUAAGGACAAUACUGCGGGUUCGAGUCCCGUACGGAACG [A14C G17C U26A G41C G44U], the yeast fitness is reported as ≤ 0.5.
In the case of GUUCCGUUGGCGUCAUGGUAACACGUCUUCCUCCCAAGGAGAAGACUGCGGGUUGGAGUCCCGUACGGAACG [A14C G23A C29U U35C C55G], the yeast fitness is reported as 0.627.
For GUUCCGUUGGCGUCAUGGUAACGCGUCUCCCUCCUAAGGAGAAGACUGCGGGUUCGAGUCUCGUACGGACCG [A14C C61U A70C], the yeast fitness was ≤ 0.5.
In the case of GUUCCGUUGGCGUCAUGAUAACGCGUCUCCCUCCUAAGGAGGAAACUGCGGGUUCGAGUCCCGUAGGGAACG [A14C G18A A42G G44A C66G], the yeast fitness is reported as ≤ 0.5.
For GUUCCGUUGGCGUCAUGAUAACGCGUCUCCCUCCUAAGGAGAAGACUGCAGGUUCGAGUCCCCUACGGAACG [A14C G18A G50A G63C], the yeast fitness was ≤ 0.5.
